Screening results (PubChem BioAssay)
PostGolgi ctrl – inhibits growth of the yeast control strain | inhibition, % at 10 µM | efflux-deficient yeast background strain, growth absorbance A615, 16 h | hit rate 5% among 98,000
EphB4 ephrin blk – antagonists of human EphB4-ephrin-B2 interaction; EphB4 LBD / TNYL-RAW-Alexa532 peptide, fluorescence polarization; inhibition, % at 7 µM; P54760; hit rate 0.15% among 97,000;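 active = inhibition above the screen-wide mean inhibition plus 3 SD, cut at about 15% in these data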;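 note: 0% = DMSO wells and 100% = excess unlabeled TNYL-RAW peptide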
Target sequence (P54760 whole entry, looked up, the tested form may be a part): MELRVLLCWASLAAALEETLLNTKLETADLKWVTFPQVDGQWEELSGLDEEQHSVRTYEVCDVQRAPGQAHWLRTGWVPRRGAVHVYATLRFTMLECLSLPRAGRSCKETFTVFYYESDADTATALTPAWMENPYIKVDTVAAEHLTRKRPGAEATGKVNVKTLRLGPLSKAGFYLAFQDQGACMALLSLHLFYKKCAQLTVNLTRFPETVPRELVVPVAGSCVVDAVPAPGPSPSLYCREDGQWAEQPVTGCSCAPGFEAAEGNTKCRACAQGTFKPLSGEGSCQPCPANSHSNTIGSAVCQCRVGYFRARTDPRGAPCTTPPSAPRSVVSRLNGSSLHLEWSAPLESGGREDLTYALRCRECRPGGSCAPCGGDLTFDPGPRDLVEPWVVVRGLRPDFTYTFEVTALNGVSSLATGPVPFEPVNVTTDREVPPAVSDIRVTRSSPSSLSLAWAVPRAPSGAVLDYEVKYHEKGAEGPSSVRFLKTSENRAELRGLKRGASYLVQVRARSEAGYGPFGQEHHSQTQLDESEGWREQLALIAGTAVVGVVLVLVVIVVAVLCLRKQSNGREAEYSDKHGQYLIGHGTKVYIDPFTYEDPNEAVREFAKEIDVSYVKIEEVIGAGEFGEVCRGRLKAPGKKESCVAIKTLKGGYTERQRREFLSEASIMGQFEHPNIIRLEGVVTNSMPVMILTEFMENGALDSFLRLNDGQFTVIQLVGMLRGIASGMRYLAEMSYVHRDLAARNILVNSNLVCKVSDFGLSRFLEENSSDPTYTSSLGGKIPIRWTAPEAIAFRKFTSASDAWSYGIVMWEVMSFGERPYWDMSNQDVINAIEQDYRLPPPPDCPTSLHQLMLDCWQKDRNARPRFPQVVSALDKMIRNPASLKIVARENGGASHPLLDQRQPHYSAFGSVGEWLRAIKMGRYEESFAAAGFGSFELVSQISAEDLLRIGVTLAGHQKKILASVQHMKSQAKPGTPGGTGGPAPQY
PostGolgi yeast – growth inhibition of a yeast mutant, post-Golgi transport screen; inhibition, % at 10 µM; hit rate 0.9% among 98,000; post-Golgi transport phenotypic cell assay;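 note: yeast cells grown in 1536-well plates; yeast grown about 18 h at 30C before absorbance read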
E coli WT exp – blocks growth of wild type E. coli BW25113; OD600 absorbance; growth inhibition, % at 100 µM; hit rate 0.15% among 98,000;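 active = growth inhibition above about 50% at one test dose, limit read from the data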;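 note: growth measured after 20 h incubation at 37 °C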
tolC growth inh – E. coli tolC mutant growth inhibition. hit rate 2.2% among 65,000. AID 573. growth inhibition, % at 10 µM (by protocol). E. coli BW25113 tolC mutant growth, OD615;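 active = growth inhibition at or above a cutoff equal to the mean over every tested compound plus 3 SD, cut at about 60% in these data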;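 note: growth measured after 20 h incubation at 37 °C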
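Material: E. coli BW25113 ΔtolC::kan, tolC deletion mutant strain. Measure: percent growth inhibition. Schedule: 37 °C, 20 h exposure. Doses: single-point testing at 10 µM. Signal: A615 absorbance measurement. Buffer or medium: kanamycin-containing LB broth (50 µg/mL).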
* marks the source's active call; other numbers are inactive results; [ ] = dose if it differs, or a comment. An excerpt weighted towards active compounds, which were near 6% of everything screened. Cut-off read from the data, not from the text of the source, unless noted: active = inhibition above about 30%; inactive = the rest.

`O=c1cc(NC2CCCCC2)c2ccccc2o1` gave PostGolgi ctrl 9, EphB4 ephrin blk 3, PostGolgi yeast -2 and E coli WT exp 6.
Screening Cc1cc(=O)oc2c1ccc1oc(/C(=N/O)c3ccccc3)c(C)c12 returned PostGolgi ctrl 35*, EphB4 ephrin blk 1, PostGolgi yeast 16, E coli WT exp 23 and tolC growth inh 63*.
Screening CCOC(=O)CSc1nnc([C@@H](NC(=O)OC(C)(C)C)C(C)C)o1 returned PostGolgi ctrl 6, EphB4 ephrin blk 3, PostGolgi yeast 8, E coli WT exp 4 and tolC growth inh -13.
For O=S(=O)(NCC(c1cccnc1)N1CCN(c2ccccc2F)CC1)c1cccs1 (centres undefined) the results were PostGolgi ctrl 35*, EphB4 ephrin blk 1, PostGolgi yeast 62* and E coli WT exp -4.
`CC(C)C[C@H](NC(=O)OC(C)(C)C)C(=O)N/N=C/C1=Cc2ccccc2OC1C` (some centres undefined) gave PostGolgi ctrl 28, EphB4 ephrin blk -1, PostGolgi yeast 8 and E coli WT exp -6.
`N#CCSc1nc(N)c(C#N)c(C2CCCCC2)c1C#N` gave PostGolgi ctrl 51*, EphB4 ephrin blk -5, PostGolgi yeast 18, E coli WT exp 11 and tolC growth inh 24.
O=C1C2C3C=CC(C3)C2C(=O)N1/N=C/c1cc(Br)cc([N+](=O)[O-])c1O (centres undefined) was read as PostGolgi ctrl 4, EphB4 ephrin blk 3, PostGolgi yeast -2 and E coli WT exp 11.
Screening CC(=O)Nc1ccc(N2C(C(C)=O)=NN(c3ccccc3)C2c2cccs2)cc1 (centres undefined) returned PostGolgi ctrl 7, EphB4 ephrin blk 4, PostGolgi yeast 2 and E coli WT exp -6.
COc1ccc(CCNc2nc(N3CCCCC3)nc(N3CCCCC3)n2)cc1OC was read as PostGolgi ctrl 32*, EphB4 ephrin blk 6, PostGolgi yeast 4, E coli WT exp -15 and tolC growth inh 35.
For CCc1nc2sc3ccccc3c(=O)c2c(=O)n1Cc1ccco1 the results were PostGolgi ctrl 9, PostGolgi yeast 8, E coli WT exp 3 and tolC growth inh 91*.
Screening O=C(O)CCn1c2c(c3ccccc31)CCCC2 returned PostGolgi ctrl 48*, EphB4 ephrin blk -4, PostGolgi yeast 2 and E coli WT exp -4.
Screening CCOC(=O)C(C(=O)Nc1ccccc1)C1CCCCC1 (centres undefined) returned PostGolgi ctrl -2, EphB4 ephrin blk 0, PostGolgi yeast 0, E coli WT exp 2 and tolC growth inh 3.
CCCCN1C(=O)/C(=C2\SC(N3CCCCC3)=NC2=O)c2ccccc21 was read as PostGolgi ctrl 40*, EphB4 ephrin blk 2, PostGolgi yeast 0, E coli WT exp -8 and tolC growth inh 29.
Screening CCNc1nc(NCC)nc(N2CC(=O)N(CC(=O)OCC)C2=N)n1 returned EphB4 ephrin blk -8.
Screening CC(C)Oc1ccccc1C1CC(=O)Nc2c1c(=O)n(C)c(=O)n2C (centres undefined) returned PostGolgi ctrl 10, EphB4 ephrin blk -5, PostGolgi yeast -9 and E coli WT exp 3.
For Cc1cc(NC(=O)COC(=O)[C@H](C)NC(=O)c2ccccc2)no1 the results were PostGolgi ctrl 3, EphB4 ephrin blk -11, PostGolgi yeast 9 and E coli WT exp -4.
`Cc1ccc(-c2noc(CCC(=O)N3CCN(c4cccc(C(F)(F)F)c4)CC3)n2)cc1` gave PostGolgi ctrl 15, PostGolgi yeast 2, E coli WT exp -1 and tolC growth inh 64*.
`O=C(COc1ccccc1Br)N1CCN(c2ccccc2)CC1` gave PostGolgi ctrl 14, EphB4 ephrin blk -3, PostGolgi yeast -5 and E coli WT exp 0.
`CCN(CC)S(=O)(=O)c1cc(C(=O)OCC(=O)c2ccc3c(c2)NC(=O)CO3)ccc1Cl` gave PostGolgi ctrl -3, EphB4 ephrin blk 1, PostGolgi yeast 3 and E coli WT exp -11.
CCCCOC(=O)Nc1cc(Cl)ccc1C was read as PostGolgi ctrl 11, EphB4 ephrin blk -1, PostGolgi yeast 2 and E coli WT exp 11.
CCc1nc(SCC(=O)Nc2cccc(C(F)(F)F)c2)c2c(=O)n(C)c(=O)n(C)c2n1 was read as PostGolgi ctrl 2, EphB4 ephrin blk -2, PostGolgi yeast -1, E coli WT exp -9 and tolC growth inh 2.
